# Measured values from different studies.
# Compare with care: the assays were run in different laboratories.
# Target: Aurora kinase C (AURKC, Homo sapiens, UniProt Q9UQB9)
# Residues used in one study (Q9UQB9 1-309): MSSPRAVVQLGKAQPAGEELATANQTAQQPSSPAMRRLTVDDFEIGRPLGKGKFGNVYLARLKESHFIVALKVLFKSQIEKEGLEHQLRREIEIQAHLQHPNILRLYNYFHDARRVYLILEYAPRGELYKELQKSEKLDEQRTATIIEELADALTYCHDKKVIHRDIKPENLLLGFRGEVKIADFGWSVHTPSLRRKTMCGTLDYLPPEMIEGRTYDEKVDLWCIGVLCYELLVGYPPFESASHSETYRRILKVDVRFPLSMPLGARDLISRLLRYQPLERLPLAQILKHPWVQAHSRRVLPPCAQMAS
SMILES,test,setting,quantity,result
CCCCN(CCCC)C(=O)CN1C[C@H](c2cc(OC)c3c(c2)OCO3)[C@@H](C(=O)O)[C@@H]1CC(C)(C)CCC,"cell-free assay, competition with immobilised ligand",1 µM,remaining binding,100%
CS(=O)(=O)CCNCc1ccc(-c2ccc3ncnc(Nc4ccc(OCc5cccc(F)c5)c(Cl)c4)c3c2)o1,cell-free assay,0.5 µM,remaining signal,90.9%
COc1cc2nccc(Oc3ccc(NC(=O)c4c5n(n(-c6ccc(F)cc6)c4=O)CCCC5)cc3)c2cc1OC,"enzyme activity, inhibitor",0.1 µM,inhibition,24%
CS(=O)(=O)NCC[C@H](NC(=O)c1cncc2c1cnn2-c1ccc(F)cc1)c1ccnc(S(C)(=O)=O)c1,"cell-free assay, competition with immobilised ligand",1 µM,remaining binding,92%
CNC(=O)c1cc(Oc2ccc(NC(=O)Nc3ccc(Cl)c(C(F)(F)F)c3)cc2)ccn1,cell-free assay,0.5 µM,remaining signal,106%
CCC(=O)N[C@@H]1CC[C@H](C(=O)N(C)c2ccc(-c3nc4ccccc4o3)cc2)C1,"cell-free assay, competition with immobilised ligand",1 µM,remaining binding,100%
O=c1cc(-c2cccc3c2Sc2ccccc2S3)oc(N2CCOCC2)c1,"enzyme activity, inhibitor",0.5 µM,remaining activity,84.9%
O=C(O)[C@H]1[C@H](Cn2nnc3ccccc3c2=O)CC[C@@H]1C(=O)c1ccc(OCCC2CCOCC2)cc1,"cell-free assay, competition with immobilised ligand",1 µM,remaining binding,79%
Cc1sc(C(=O)NC2COC2)cc1-n1cc(NC(=O)Nc2c(F)cccc2Cl)cn1,"enzyme activity, inhibitor",10 µM,remaining activity,104%
Nc1ncnc2occ(-c3ccc(NC(=O)Nc4cc(C(F)(F)F)ccc4F)cc3)c12,cell-free assay,20 µM,remaining signal,2.7%
Cc1ccc(NC(=O)c2ccc(C)c(C(F)(F)F)c2)cc1C#Cc1nn(C2CCC(O)CC2)c2ncnc(N)c12 (centres unmarked),cell-free assay,10 µM,remaining signal,101%
CC(C)CC(=O)N1CCc2nc(-c3ccc(Br)cc3)nc(N(C)Cc3ccccc3)c2C1,"cell-free assay, competition with immobilised ligand",0.1 µM,remaining binding,100%
N#CCCc1ccc2c(c1)-c1[nH]c3ccc([N+](=O)[O-])cc3c1CC(=O)N2,cell-free assay,0.5 µM,remaining signal,83.6%
CC(C)(O)[C@H]1CC[C@H](Nc2ccc3ncc(-c4cccc(C(F)(F)F)c4)n3n2)CC1,"enzyme activity, inhibitor",1 µM,remaining activity,88.5%
COc1cc2ncnc(Nc3ccc(Oc4ccccc4)cc3C)c2cc1OC,"enzyme activity, inhibitor",1 µM,inhibition,1%
CC/C(=N\NC(=O)NCc1cccc(O)c1)c1ccc(O)c(C)c1O,"enzyme activity, inhibitor",0.1 µM,inhibition,2.5%
CC(C)(C)c1nc(-c2cccc(NS(=O)(=O)c3c(F)cccc3F)c2F)c(-c2ccnc(N)n2)s1,"enzyme activity, inhibitor, radiometric",1 µM,remaining activity,92%
COc1cc(Cl)c(C(=O)N[C@@H](CN[C@H]2CC[C@@H](N)CC2)Cc2ccc(C#N)cc2)cc1-c1ccc(CN[C@H](C)c2ccc(C)cc2)o1,"enzyme activity, inhibitor",1 µM,remaining activity,94%
CN(C)C(=O)Cn1cc(-c2nc([C@@](C)(c3ccc(-c4cnc(N)nc4)cc3)C3CC3)no2)cn1,"cell-free assay, competition with immobilised ligand",1 µM,remaining binding,100%
Cc1ccc(C(=O)Nc2ccc(CN3CCN(C)CC3)c(C(F)(F)F)c2)cc1C#Cc1cnc2cccnn12,enzyme activity,23.5 nM,remaining activity,94%
